Results from ChEMBL document CHEMBL4689842, “EUbOPEN Chemogenomics Library wave 1” (2021).

What was measured:
Format in all cases: toxicity, cell-based
HEK-293T = test: Incucyte cell viability with HEK293T; settings: human, 10 µM, compound concentration 10 uM; also: filed as whole numbers so only -1 and 0 and 1 occur
U2OS [1] = test: Incucyte cell viability with U2OS; settings: human, 10 µM, compound concentration 10 uM; also: filed as whole numbers so only -1 and 0 and 1 occur
U2OS [2] = test: Multiplex assay against U2OS; settings: human
Outline: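 Imaging took place on a CQ1 microscope at 37°C and 5% CO2 once compound had been added to live cells stained at seeding with Hoechst33342, BioTracker Green Microtubule Cytoskeleton Dye, MitoTracker Red and Annexin V Alexa Fluor 680. CellPathfinder machine-learning gating classed cells as Hoechst high-intensity objects or normal cells, classed normal cells as having healthy, pyknosed or fragmented nuclei, and classed pyknosed cells as mitotic or apoptotic. Tubulin, mitochondrial-mass and membrane-permeability phenotypes are per cents of the healthy-nucleus cells.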

[3] = 0 h, replicate number 1, timepoint 0 hours
[4] = 12 h, replicate number 1, timepoint 12 hours
[5] = 18 h, replicate number 1, timepoint 18 hours
[6] = 24 h, replicate number 1, timepoint 24 hours
[7] = 12 h, 1 µM, compound concentration 1 uM, replicate 1
[8] = 12 h, 1 µM, compound concentration 1 uM, replicate 2
[9] = 12 h, 10 µM, compound concentration 10 uM, replicate 1
[10] = 12 h, 10 µM, compound concentration 10 uM, replicate 2
[11] = 24 h, 1 µM, compound concentration 1 uM, replicate 1
[12] = 24 h, 1 µM, compound concentration 1 uM, replicate 2
[13] = 24 h, 10 µM, compound concentration 10 uM, replicate 1
[14] = 24 h, 10 µM, compound concentration 10 uM, replicate 2
[15] = 48 h, 1 µM, compound concentration 1 uM, replicate 1
[16] = 48 h, 1 µM, compound concentration 1 uM, replicate 2
[17] = 48 h, 10 µM, compound concentration 10 uM, replicate 1
[18] = 48 h, 10 µM, compound concentration 10 uM, replicate 2

With `CCc1cc2c(cc1CC)CC(NC[C@H](O)c1ccc(O)c3[nH]c(=O)ccc13)C2` [INDACATEROL] the “Growth Rate” value (HEK-293T; [3]) was 0, the “Growth Rate” value (HEK-293T; 6 h, replicate number 1, timepoint 6 hours) was 0 and the “Growth Rate” value (HEK-293T; [4]) was 0. The “Growth Rate” value (HEK-293T; [5]) was 0, the “Growth Rate” value (HEK-293T; [6]) was 0 and the “Growth Rate” value (U2OS [1]; [3]) was 1. The “Growth Rate” value (U2OS [1]; 6 h, replicate number 2, timepoint 6 hours) was 1, the “Growth Rate” value (U2OS [1]; [4]) was 1 and the “Growth Rate” value (U2OS [1]; 12 h, replicate number 2, timepoint 12 hours) was 0. For the same compound, the “Growth Rate” value (U2OS [1]; [5]) was 0, the “Growth Rate” value (U2OS [1]; [6]) was 0 and the “Population Apoptotic (%)” value (U2OS [2]; [7]) was 41%. The “Population Fragmented Nuclei (%)” value (U2OS [2]; [7]) was 10%, the “Population Healthy Nuclei (%)” value (U2OS [2]; [7]) was 76% and the “Population Hoechst High Intensity Objects (%)” value (U2OS [2]; [7]) was 7%. For the same compound, the “Population Membrane Permeable-Phenotype (%)” value (U2OS [2]; [7]) was 2%, the “Population Mitochondria Different-Phenotype (%)” value (U2OS [2]; [7]) was 10% and the “Population Mitotic Cells (%)” value (U2OS [2]; [7]) was 58%. The “Population Normal (%)” value (U2OS [2]; [7]) was 92%, the “Population Pyknosed Nuclei (%)” value (U2OS [2]; [7]) was 13% and the “Population Tubulin-Different-Phenotype (%)” value (U2OS [2]; [7]) was 11%. For the same compound, the “Total Cell Count” value (U2OS [2]; [7]) was 185, the “Population Apoptotic (%)” value (U2OS [2]; [8]) was 33% and the “Population Fragmented Nuclei (%)” value (U2OS [2]; [8]) was 3%. For the same compound, the “Population Healthy Nuclei (%)” value (U2OS [2]; [8]) was 92%, the “Population Membrane Permeable-Phenotype (%)” value (U2OS [2]; [8]) was 1% and the “Population Mitochondria Different-Phenotype (%)” value (U2OS [2]; [8]) was 11%. The “Population Mitotic Cells (%)” value (U2OS [2]; [8]) was 66%, the “Population Pyknosed Nuclei (%)” value (U2OS [2]; [8]) was 4% and the “Population Tubulin-Different-Phenotype (%)” value (U2OS [2]; [8]) was 14%. The “Total Cell Count” value (U2OS [2]; [8]) was 71, the “Population Fragmented Nuclei (%)” value (U2OS [2]; [9]) was 18% and the “Population Healthy Nuclei (%)” value (U2OS [2]; [9]) was 54%. For the same compound, the “Population Hoechst High Intensity Objects (%)” value (U2OS [2]; [9]) was 4%, the “Population Membrane Permeable-Phenotype (%)” value (U2OS [2]; [9]) was 22% and the “Population Mitochondria Different-Phenotype (%)” value (U2OS [2]; [9]) was 95%. The “Population Normal (%)” value (U2OS [2]; [9]) was 95%, the “Population Pyknosed Nuclei (%)” value (U2OS [2]; [9]) was 27% and the “Population Tubulin-Different-Phenotype (%)” value (U2OS [2]; [9]) was 90%. The “Total Cell Count” value (U2OS [2]; [9]) was 139, the “Population Apoptotic (%)” value (U2OS [2]; [10]) was 68% and the “Population Fragmented Nuclei (%)” value (U2OS [2]; [10]) was 15%. The “Population Healthy Nuclei (%)” value (U2OS [2]; [10]) was 64%, the “Population Hoechst High Intensity Objects (%)” value (U2OS [2]; [10]) was 6% and the “Population Membrane Permeable-Phenotype (%)” value (U2OS [2]; [10]) was 23%. The “Population Mitochondria Different-Phenotype (%)” value (U2OS [2]; [10]) was 98%, the “Population Mitotic Cells (%)” value (U2OS [2]; [10]) was 31% and the “Population Normal (%)” value (U2OS [2]; [10]) was 93%. For the same compound, the “Population Pyknosed Nuclei (%)” value (U2OS [2]; [10]) was 19%, the “Population Tubulin-Different-Phenotype (%)” value (U2OS [2]; [10]) was 88% and the “Total Cell Count” value (U2OS [2]; [10]) was 71. For the same compound, the “Population Apoptotic (%)” value (U2OS [2]; [11]) was 36%, the “Population Fragmented Nuclei (%)” value (U2OS [2]; [11]) was 11% and the “Population Healthy Nuclei (%)” value (U2OS [2]; [11]) was 74%. The “Population Hoechst High Intensity Objects (%)” value (U2OS [2]; [11]) was 6%, the “Population Membrane Permeable-Phenotype (%)” value (U2OS [2]; [11]) was 2% and the “Population Mitochondria Different-Phenotype (%)” value (U2OS [2]; [11]) was 11%. For the same compound, the “Population Mitotic Cells (%)” value (U2OS [2]; [11]) was 63%, the “Population Normal (%)” value (U2OS [2]; [11]) was 93% and the “Population Pyknosed Nuclei (%)” value (U2OS [2]; [11]) was 13%. For the same compound, the “Population Tubulin-Different-Phenotype (%)” value (U2OS [2]; [11]) was 9%, the “Total Cell Count” value (U2OS [2]; [11]) was 184 and the “Population Apoptotic (%)” value (U2OS [2]; [12]) was 14%. The “Population Fragmented Nuclei (%)” value (U2OS [2]; [12]) was 4%, the “Population Healthy Nuclei (%)” value (U2OS [2]; [12]) was 86% and the “Population Hoechst High Intensity Objects (%)” value (U2OS [2]; [12]) was 3%. For the same compound, the “Population Membrane Permeable-Phenotype (%)” value (U2OS [2]; [12]) was 0%, the “Population Mitochondria Different-Phenotype (%)” value (U2OS [2]; [12]) was 10% and the “Population Mitotic Cells (%)” value (U2OS [2]; [12]) was 85%. For the same compound, the “Population Normal (%)” value (U2OS [2]; [12]) was 96%, the “Population Pyknosed Nuclei (%)” value (U2OS [2]; [12]) was 9% and the “Population Tubulin-Different-Phenotype (%)” value (U2OS [2]; [12]) was 12%. The “Total Cell Count” value (U2OS [2]; [12]) was 73, the “Population Apoptotic (%)” value (U2OS [2]; [13]) was 78% and the “Population Fragmented Nuclei (%)” value (U2OS [2]; [13]) was 24%. The “Population Healthy Nuclei (%)” value (U2OS [2]; [13]) was 43%, the “Population Hoechst High Intensity Objects (%)” value (U2OS [2]; [13]) was 4% and the “Population Membrane Permeable-Phenotype (%)” value (U2OS [2]; [13]) was 50%. For the same compound, the “Population Mitochondria Different-Phenotype (%)” value (U2OS [2]; [13]) was 96%, the “Population Mitotic Cells (%)” value (U2OS [2]; [13]) was 21% and the “Population Normal (%)” value (U2OS [2]; [13]) was 95%. The “Population Pyknosed Nuclei (%)” value (U2OS [2]; [13]) was 32%, the “Population Tubulin-Different-Phenotype (%)” value (U2OS [2]; [13]) was 79% and the “Total Cell Count” value (U2OS [2]; [13]) was 174. The “Population Apoptotic (%)” value (U2OS [2]; [14]) was 89%, the “Population Fragmented Nuclei (%)” value (U2OS [2]; [14]) was 11% and the “Population Healthy Nuclei (%)” value (U2OS [2]; [14]) was 67%. For the same compound, the “Population Hoechst High Intensity Objects (%)” value (U2OS [2]; [14]) was 6%, the “Population Membrane Permeable-Phenotype (%)” value (U2OS [2]; [14]) was 59% and the “Population Mitochondria Different-Phenotype (%)” value (U2OS [2]; [14]) was 100%. For the same compound, the “Population Mitotic Cells (%)” value (U2OS [2]; [14]) was 10%, the “Population Normal (%)” value (U2OS [2]; [14]) was 93% and the “Population Pyknosed Nuclei (%)” value (U2OS [2]; [14]) was 20%. The “Population Tubulin-Different-Phenotype (%)” value (U2OS [2]; [14]) was 86%, the “Total Cell Count” value (U2OS [2]; [14]) was 78 and the “Population Apoptotic (%)” value (U2OS [2]; [15]) was 45%. For the same compound, the “Population Fragmented Nuclei (%)” value (U2OS [2]; [15]) was 7%, the “Population Healthy Nuclei (%)” value (U2OS [2]; [15]) was 78% and the “Population Hoechst High Intensity Objects (%)” value (U2OS [2]; [15]) was 4%. The “Population Membrane Permeable-Phenotype (%)” value (U2OS [2]; [15]) was 2%, the “Population Mitotic Cells (%)” value (U2OS [2]; [15]) was 54% and the “Population Normal (%)” value (U2OS [2]; [15]) was 95%. The “Population Pyknosed Nuclei (%)” value (U2OS [2]; [15]) was 14%, the “Population Tubulin-Different-Phenotype (%)” value (U2OS [2]; [15]) was 6% and the “Total Cell Count” value (U2OS [2]; [15]) was 181. For the same compound, the “Population Apoptotic (%)” value (U2OS [2]; [16]) was 0%, the “Population Fragmented Nuclei (%)” value (U2OS [2]; [16]) was 6% and the “Population Healthy Nuclei (%)” value (U2OS [2]; [16]) was 87%. For the same compound, the “Population Hoechst High Intensity Objects (%)” value (U2OS [2]; [16]) was 5%, the “Population Membrane Permeable-Phenotype (%)” value (U2OS [2]; [16]) was 8% and the “Population Mitochondria Different-Phenotype (%)” value (U2OS [2]; [16]) was 12%. For the same compound, the “Population Mitotic Cells (%)” value (U2OS [2]; [16]) was 100%, the “Population Normal (%)” value (U2OS [2]; [16]) was 94% and the “Population Pyknosed Nuclei (%)” value (U2OS [2]; [16]) was 5%. The “Population Tubulin-Different-Phenotype (%)” value (U2OS [2]; [16]) was 11%, the “Total Cell Count” value (U2OS [2]; [16]) was 69 and the “Population Apoptotic (%)” value (U2OS [2]; [17]) was 84%. For the same compound, the “Population Fragmented Nuclei (%)” value (U2OS [2]; [17]) was 23%, the “Population Healthy Nuclei (%)” value (U2OS [2]; [17]) was 30% and the “Population Hoechst High Intensity Objects (%)” value (U2OS [2]; [17]) was 9%. The “Population Membrane Permeable-Phenotype (%)” value (U2OS [2]; [17]) was 38%, the “Population Mitochondria Different-Phenotype (%)” value (U2OS [2]; [17]) was 96% and the “Population Mitotic Cells (%)” value (U2OS [2]; [17]) was 15%. For the same compound, the “Population Normal (%)” value (U2OS [2]; [17]) was 90%, the “Population Pyknosed Nuclei (%)” value (U2OS [2]; [17]) was 45% and the “Population Tubulin-Different-Phenotype (%)” value (U2OS [2]; [17]) was 73%. For the same compound, the “Total Cell Count” value (U2OS [2]; [17]) was 239, the “Population Apoptotic (%)” value (U2OS [2]; [18]) was 73% and the “Population Fragmented Nuclei (%)” value (U2OS [2]; [18]) was 9%. The “Population Healthy Nuclei (%)” value (U2OS [2]; [18]) was 53%, the “Population Hoechst High Intensity Objects (%)” value (U2OS [2]; [18]) was 16% and the “Population Membrane Permeable-Phenotype (%)” value (U2OS [2]; [18]) was 49%. The “Population Mitochondria Different-Phenotype (%)” value (U2OS [2]; [18]) was 100%, the “Population Mitotic Cells (%)” value (U2OS [2]; [18]) was 26% and the “Population Normal (%)” value (U2OS [2]; [18]) was 83%. The “Population Pyknosed Nuclei (%)” value (U2OS [2]; [18]) was 37%, the “Population Tubulin-Different-Phenotype (%)” value (U2OS [2]; [18]) was 67% and the “Total Cell Count” value (U2OS [2]; [18]) was 122.
